Laboratory results as given in ChEMBL document CHEMBL3098078, “Design, Synthesis, and Antiviral Evaluation of Chimeric Inhibitors of HIV Reverse Transcriptase” (ACS Med Chem Lett, 2013).
The source made the active and inactive calls. The calls are words filed in the database; no cut-off is given here.

Tests used:
[1] = system: Human immunodeficiency virus 1; experiment: Ratio of d4T EC50 to compound EC50 for HIV1 3B infected in human MT2 cells; type: functional
[2] = Selectivity index, ratio of CC50 for human MT2 cells to EC50 for HIV1 3B; type: toxicity, cell-based; details: read-out: Ratio CC50/EC50
[3] = (§1) Cytotoxicity against human MT2 cells after 5 days by MTT assay; type: cell-based; details: MT2 cells
Outline: (§2)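 MT-2 cells infected with HIV-1 IIIB are read by MTT assay following a previously published protocol. Inhibition of viral replication gives EC50, and the cytotoxicity read-out gives CC50.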

[4] = target: Human immunodeficiency virus type 1 reverse transcriptase (Human immunodeficiency virus 1, UniProt Q72547); experiment: Inhibition of HIV-1 6His-tagged reverse transcriptase p66/p51-mediated TTP incorporation into D23/D36 primer/template preincubated for 15 mins followed by D23/D36 primer/template and TTP addition measured after 15 mins by PAGE analysis
Outline: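 Steady-state competition assay measuring inhibition of HIV-1 RT-catalysed TTP incorporation opposite template A into radiolabeled D23/D36 primer/template. Products are resolved on gel across increasing inhibitor concentrations, with a reference NNRTI positive control at 250 nM. Percent RT activity loss is plotted against inhibitor concentration to derive IC50.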

[5] = target: Human immunodeficiency virus type 1 reverse transcriptase (Human immunodeficiency virus 1) (UniProt Q72547); experiment: Ratio of d4T IC50 to compound IC50 for HIV-1 6His-tagged reverse transcriptase p66/p51
[6] = target: Human immunodeficiency virus type 1 reverse transcriptase (Human immunodeficiency virus 1) (UniProt Q72547); experiment: Binding affinity to HIV-1 6His-tagged reverse transcriptase p66/p51 assessed as compound incorporation into D23/D36 primer/template at 50 uM after 60 mins by PAGE analysis in presence of MgCl2
Outline: (§3)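 Single-turnover incorporation by HIV-1 RT of the chimeric triphosphate as substrate, using radiolabeled D23/D36 primer/template (template base pairs with TTP). Reactions are sampled at a 0 time point, and a negative control lacks Mg2+. Products are resolved by gel electrophoresis to detect an elongated primer band. A mispaired D23/D36B primer/template (dC opposite template dGMP) serves as a comparison.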

MT2 = experiment: as §1; type: cell-based; details: mt2, 120 h; outline: as §2
[7] = system: Human immunodeficiency virus 1; experiment: Antiviral activity against HIV1 3B infected in human MT2 cells after 5 days by MTT assay; type: functional, organism-based
Outline: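 HIV-1 IIIB replication in MT-2 cell culture, with MTT read-out following a previously published protocol. The nucleoside form was tested. d4T and ddC (NRTI) and TMC120 (NNRTI) were run alongside as positive controls.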

[8] = target: Human immunodeficiency virus type 1 reverse transcriptase (Human immunodeficiency virus 1) (UniProt Q72547); experiment: Binding affinity to HIV-1 6His-tagged reverse transcriptase p66/p51 assessed as compound incorporation into D23/D36 primer/template at 50 uM after 60 mins by PAGE analysis; outline: as §3

SMILES	Ratio EC50 [1]	selectivity ratio [2]	CC50 at 120 h [3] [nM]	IC50 [4] [nM]	Ratio IC50 [5]	Activity [6]	other results
Cc1cc(C#CCCCCCCCC(=O)NCc2cn([C@H]3C[C@H](O)[C@@H](CO)O3)c(=O)[nH]c2=O)cc(C)c1Oc1ccnc(Nc2ccc(C#N)cc2)n1	30	18					
Cc1cc(C)c(Nc2ccnc(Nc3ccc(C#N)cc3)n2)c(C)c1 [DAPIVIRINE]			1900				
Nc1ccn([C@H]2CC[C@@H](CO)O2)c(=O)n1 [ZALCITABINE]			4000				
Cc1cc(C#CCCCCCCCC(=O)NCc2cn([C@H]3C[C@H](O)[C@@H](CO[PH](=O)O)O3)c(=O)[nH]c2=O)cc(C)c1Oc1ccnc(Nc2ccc(C#N)cc2)n1	16	27		4.3	3000	inactive	Activity (MT2): Toxic; Activity [7]: Active
Cc1cn([C@H]2C=C[C@@H](CO)O2)c(=O)[nH]c1=O [STAVUDINE]			2200				EC50 ([7]; Human immunodeficiency virus 1, 3B, MT2, 120 h): 3600 nM
Cc1cc(C#CCCCCCCCC(=O)NCc2cn([C@H]3C[C@H](O)[C@@H](COP(=O)(O)OP(=O)(O)OP(=O)(O)O)O3)c(=O)[nH]c2=O)cc(C)c1Oc1ccnc(Nc2ccc(C#N)cc2)n1				6	2000	Active	Activity [8]: inactive
